Consider one molecule from ChEMBL document CHEMBL4428067, “Drug Discovery against Psoriasis: Identification of a New Potent FMS-like Tyrosine Kinase 3 (FLT3) Inhibitor, 1-(4-((1H-Pyrazolo[3,4-d]pyrimidin-4-yl)oxy)-3-fluorophenyl)-3-(5-(tert-butyl)isoxazol-3-yl)urea, That Showed Potent Activity in a Psoriatic Animal Model” (J Med Chem, 2016).

Structures are written as SMILES. Activity calls are given as the source filed them. The rule behind the calls is not given here.

The species entered for assay [1] is Mus musculus. In words: Antipsoriatic activity in K14-VEGF transgenic mouse model of psoriasis assessed as decrease in Th17 cell formation in lymph node at 0.05% applied tropically over lesion for 29 days by flow cytometric analysis relative to vehicle-treated control. The assay is classed as functional, organism-based. The essentials: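 K14-VEGF mice were treated topically for 29 days with 0.05% cream or vehicle. Lymph node cells were surface-stained with anti-CD4 PE, then fixed and permeabilised. They were stained with FITC anti-IL-17 and analysed by flow cytometry, three mice, mean ± SD.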

The species entered for assay [2] is Mus musculus. As to the kind of experiment: Downregulation of IL17 expression in K14-VEGF transgenic mouse model of psoriasis at 0.05% applied tropically over lesion for 29 days by ELISA. The format is functional, organism-based. The essentials:
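K14-VEGF mice were treated for 29 days with 0.05% cream or vehicle, n=3 each. At termination, blood was held at 4 °C for 12 h and then centrifuged. Plasma IFN-γ and IL-17 were measured by ELISA, mean ± SD.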
(An ELISA detects its analyte on a solid surface through an enzyme-linked reagent.)

For assay [3], the species on record is Mus musculus. As to the kind of experiment: Antipsoriatic activity in K14-VEGF transgenic mouse model of psoriasis assessed as decrease in STAT3 phosphorylation in psoriatic lesion at 0.05% applied tropically over lesion for continuous 29 days by immunohistochemical analysis relative to vehicle control. The format is functional. Also on record: scale not given: the % may be the effect or the level left. Put shortly: (§1)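 K14-VEGF mice were treated topically with 0.05% cream or vehicle for 29 days, n=3 per group. Ear skin was paraffin-embedded, cut into 4-µm sections and immunostained. Staining was quantified in 5 random fields, reported as mean ± SD.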

Assay [4] is filed under the species Mus musculus. In words: Antipsoriatic activity in K14-VEGF transgenic mouse model of psoriasis assessed as upper left quadrant DC cells expressing FLT3 and CD11c in psoriatic plaque lesion at 0.05% applied tropically over lesion for continuous 29 days by flow cytometric analysis (reference value: 8.83%). The assay is classed as functional. Background: In flow cytometry, cells or beads pass a laser one at a time.

Assay [5] deals with T1, Receptor-type tyrosine-protein kinase FLT3 (Mus musculus) (UniProt Q00342).
T1 sequence (whole entry): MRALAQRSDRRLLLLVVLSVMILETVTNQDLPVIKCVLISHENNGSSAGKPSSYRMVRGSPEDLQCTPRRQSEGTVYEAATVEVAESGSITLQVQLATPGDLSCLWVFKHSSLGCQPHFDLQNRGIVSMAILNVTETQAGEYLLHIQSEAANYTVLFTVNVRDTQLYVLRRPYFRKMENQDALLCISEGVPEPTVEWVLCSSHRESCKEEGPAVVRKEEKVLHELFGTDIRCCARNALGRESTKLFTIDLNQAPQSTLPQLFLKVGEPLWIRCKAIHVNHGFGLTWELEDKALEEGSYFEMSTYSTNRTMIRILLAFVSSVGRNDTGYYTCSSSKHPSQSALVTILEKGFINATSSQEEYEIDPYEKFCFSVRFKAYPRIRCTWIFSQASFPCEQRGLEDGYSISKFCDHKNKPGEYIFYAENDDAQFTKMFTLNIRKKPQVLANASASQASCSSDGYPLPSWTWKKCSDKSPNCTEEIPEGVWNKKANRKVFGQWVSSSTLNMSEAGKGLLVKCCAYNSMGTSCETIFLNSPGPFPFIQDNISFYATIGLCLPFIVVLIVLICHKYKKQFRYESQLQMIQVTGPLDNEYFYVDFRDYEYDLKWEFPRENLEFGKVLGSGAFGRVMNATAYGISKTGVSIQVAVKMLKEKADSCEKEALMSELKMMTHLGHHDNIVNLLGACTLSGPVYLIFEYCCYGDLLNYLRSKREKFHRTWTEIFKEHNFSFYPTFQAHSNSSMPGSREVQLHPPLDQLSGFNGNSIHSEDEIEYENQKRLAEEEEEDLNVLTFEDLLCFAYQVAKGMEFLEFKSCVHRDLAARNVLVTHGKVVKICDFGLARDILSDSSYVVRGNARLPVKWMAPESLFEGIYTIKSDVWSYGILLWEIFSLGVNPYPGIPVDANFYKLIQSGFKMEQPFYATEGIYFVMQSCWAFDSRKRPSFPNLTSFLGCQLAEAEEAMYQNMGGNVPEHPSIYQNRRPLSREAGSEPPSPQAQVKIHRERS
As to the kind of experiment: Inhibition of FLT3 in mouse BMDCs assessed as suppression of STAT5 phosphorylation at 10 and 100 nM treated on day 9 post 9 days of FLT3L-stimulation measured after 1 hr by Western blot analysis. Put shortly:
(§2)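 Bone marrow cells were cultured 9 days with FLT3L in supplemented RPMI-1640, then exposed to compound or 0.1% DMSO for 1 h on day 9. Whole cells were lysed and immunoblotted with rabbit antibodies to STAT3, STAT5, pSTAT3 and pSTAT5. Three independent experiments.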
Background: Immunoblotting shows a protein as a band on a membrane.

Assay [6] deals with T1, Receptor-type tyrosine-protein kinase FLT3 (Mus musculus). In words: Inhibition of FLT3 in mouse BMDCs assessed as suppression of STAT3 phosphorylation at 10 and 100 nM treated on day 9 post 9 days of FLT3L-stimulation measured after 1 hr by Western blot analysis. Put shortly: as §2
The species named for assay [7] is Mus musculus. As to the kind of experiment: Antipsoriatic activity in K14-VEGF transgenic mouse model of psoriasis assessed as upper left quadrant FLT3+/CD11c+/B220+ pDC cells in psoriatic plaque lesion at 0.05% applied tropically over lesion for continuous 29 days by flow cytometric analysis (reference value: 36.1%). The format is functional.
For assay [8], the species on record is Mus musculus. In words: Antipsoriatic activity in K14-VEGF transgenic mouse model of psoriasis assessed as lower right quadrant FLT3+/CD11c+/B220+ pDC cells in psoriatic plaque lesion at 0.05% applied tropically over lesion for continuous 29 days by flow cytometric analysis (reference value: 0.52%). The assay is classed as functional.
The species entered for assay [9] is Mus musculus. As to the kind of experiment: Antipsoriatic activity in K14-VEGF transgenic mouse model of psoriasis assessed as decrease in CD8 expression in psoriatic lesion at 0.05% applied tropically over lesion for continuous 29 days by immunohistochemical analysis relative to vehicle control. The format is functional. Also on record: scale not given: the % may be the effect or the level left. The essentials:
as §1

The target of assay [10] is T1, Receptor-type tyrosine-protein kinase FLT3 (Mus musculus). As to the kind of experiment: Inhibition of FLT3 in Balb/c mouse BMDCs assessed as suppression of FLT3L-induced pDC formation measured as upper right quadrant cells level treated on day 9 post 9 days of FLT3L-stimulation measured after 24 hrs by CD11c PerCP and CD45R/B220 FITC staining based flow cytometric analysis (reference value: 14.9%). Further details: scale not given: the % may be the effect or the level left. The essentials: (§3)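 BALB/c bone marrow cells were cultured at 1×10^6/ml with FLT3L in supplemented RPMI-1640 for 9 days. Compound in DMSO or 0.1% DMSO was added on day 9 for 24 h. Cells were stained for 30 min with CD11c PerCP plus B220 FITC (pDC: CD11c+ B220+) or MHC II FITC (mDC: CD11c+ MHC II+), then analysed by flow cytometry. Three independent experiments.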

For assay [11] the target is unchanged. In words: Inhibition of FLT3 in Balb/c mouse BMDCs assessed as suppression of FLT3L-induced mDC formation measured as lower left quadrant cells level treated on day 9 post 9 days of FLT3L-stimulation measured after 24 hrs by CD11c PerCP and I-A/I-E (MHC class II) FITC staining based flow cytometric analysis (reference value: 43.7%). Also on record: scale not given: the % may be the effect or the level left. Put shortly: as §3

The species entered for assay [12] is Mus musculus. In words: Antipsoriatic activity in K14-VEGF transgenic mouse model of psoriasis assessed as reduction in focal parakeratinosis at 0.05% applied tropically over lesion for continuous 29 days by H and E staining method relative to vehicle control. The assay is classed as functional, organism-based. Put shortly: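 Homozygous K14-VEGF mice, 3–4 months old, with moderate to serious psoriasis; n=3 per group. Cream with 0.05% compound or vehicle cream smeared on lesions. Head and neck tissue sections taken after 29 days of treatment and HE-stained. Baker pathological score from 5 random fields, given as mean and SD. Epidermal thickness from 8 random fields, given as mean ± SEM.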

Take `CC(C)(C)c1cc(NC(=O)Nc2ccc(Oc3ncnc4[nH]ncc34)c(F)c2)no1`: the outcome in the assay filed under Mus musculus [1], in the assay listed under Mus musculus [2] and in the assay listed under Mus musculus [12] was Active. The Activity worked out at 64% in the assay filed under Mus musculus [3]; 5.18% in the assay listed under Mus musculus [4]; 9.6% in the assay listed under Mus musculus [7]; 0% in the assay listed under Mus musculus [8]; 79% in the assay filed under Mus musculus [9]; 7.84% in assay [10]. In addition, the Activity in assay [11] worked out at 54.7%. Also, the inhibition entry in assay [5] and in assay [6] was “Active” throughout.
